The values that follow come from ChEMBL document CHEMBL3875159, “High-affinity small molecular blockers of mixed lineage leukemia 1 (MLL1)-WDR5 interaction inhibit MLL1 complex H3K4 methyltransferase activity” (Eur J Med Chem, 2016).

pIC50, pKd: −log10 of the molar value. Activity calls are given as the source filed them. The rule behind the calls is not given here.

Assay [1] in a line: Growth inhibition of human K562 cells after 7 days by MTS assay. Particulars: K562, 168 h. It is filed as functional, cell-based. Summed up: (§1)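 Proliferation assay in leukaemia cell lines with or without an MLL fusion. MV4-11 (MLL-AF4) gives an IC50 from concentration–response. K562 carries no MLL fusion protein; compounds are tested at a single 35 μM, reported as % remaining growth activity (IC50 where determined).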

Assay [2] in a line: Antiproliferative activity against human MV4-11 cells harboring MLL-AF4 fusion protein by CellTiter-Glo assay. It is filed as functional, cell-based. The procedure, abridged: as §1
The target in assay [3] is WD repeat-containing protein 5 (Homo sapiens, UniProt P61964). In words: Binding affinity to human WDR5 by isothermal titration calorimetry.
In assay [4] the target is MLL1/ASH2L/RBBP5/WDR5 complex (Homo sapiens, UniProt P61964+Q03164+Q15291+Q9UBL3). Briefly: Inhibition of recombinant MLL1/ASH2L/RBBP5/WDR5 complex histone methyltransferase activity (unknown origin) by AlphaScreen assay. It is filed as protein-complex assay.
In assay [5] the target is T1, Histone-lysine N-methyltransferase 2A/WDR5 (Homo sapiens) (UniProt P61964+Q03164). Briefly: Inhibition of MLL1-WDR5 protein-protein interaction in human MV4-11 cells harboring MLL-AF4 fusion protein assessed as inhibition of MLL1 histone methyltransferase activity by measuring reduction in H3K4me1 level at 5 uM after 7 days by Western blot method. It is filed as cell-based. The procedure, abridged: (§2)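 MV4-11 cells were exposed to a range of concentrations for 7 days. H3K4me1 and H3K4me2 were detected by western blotting with β-actin as loading control.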

The target in assay [6] is T1, Histone-lysine N-methyltransferase 2A/WDR5 (Homo sapiens). Briefly: Inhibition of MLL1-WDR5 protein-protein interaction in human MV4-11 cells harboring MLL-AF4 fusion protein assessed as inhibition of MLL1 histone methyltransferase activity by measuring reduction in H3K4me2 level after 7 days by Western blot method. Format: cell-based. The procedure, abridged: as §2

For assay [7] the target is unchanged. In words: Inhibition of MLL1-WDR5 protein-protein interaction in human MV4-11 cells harboring MLL-AF4 fusion protein assessed as inhibition of Hoxa9 gene expression after 7 days by RT-PCR method. Format: cell-based. The procedure, abridged:
(§3)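 MV4-11 cells were treated with DMSO or 0.625, 1.25, 2.5 or 10 μM compound for 7 days. Hoxa9 and Meis-1 expression was measured by RT-PCR against DMSO control. Significance was tested versus the nontreated blank control.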

Assay [8] shares this target. Briefly: Inhibition of MLL1-WDR5 protein-protein interaction in human MV4-11 cells harboring MLL-AF4 fusion protein assessed as inhibition of Meis-1 gene expression after 7 days by RT-PCR method. Format: cell-based. The procedure, abridged: as §3
Assay [9] shares this target. In words: Inhibition of MLL1-WDR5 protein-protein interaction in human MV4-11 cells harboring MLL-AF4 fusion protein assessed as inhibition of Hoxa9 gene expression at 2.5 uM after 7 days by RT-PCR method relative to control. Format: cell-based. Summed up: (§4)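 MV4-11 cells treated for 7 days at 0.625, 1.25, 2.5 and 10 μM, with a DMSO control. Hoxa9 and Meis-1 expression was measured by RT-PCR and compared with the untreated blank control group (*p < 0.05, **p < 0.01).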

For assay [10] the target is unchanged. In words: Inhibition of MLL1-WDR5 protein-protein interaction in human MV4-11 cells harboring MLL-AF4 fusion protein assessed as inhibition of Hoxa9 gene expression at 10 uM after 7 days by RT-PCR method relative to control. It is filed as cell-based. The procedure, abridged:
as §3

Assay [11] shares this target. In words: Inhibition of MLL1-WDR5 protein-protein interaction in human MV4-11 cells harboring MLL-AF4 fusion protein assessed as inhibition of Meis-1 gene expression at 2.5 uM after 7 days by RT-PCR method relative to control. It is filed as cell-based. The procedure, abridged:
as §4

The target is the same in assay [12]. In words: Inhibition of MLL1-WDR5 protein-protein interaction in human MV4-11 cells harboring MLL-AF4 fusion protein assessed as inhibition of Meis-1 gene expression at 10 uM after 7 days by RT-PCR method relative to control. Format: cell-based. Summed up: as §3
The nature of assay [13]: Antiproliferative activity against human MV4-11 cells harboring MLL-AF4 fusion protein after 72 hrs by CCK8 assay. It is filed as functional, cell-based. The settings on record: MV4-11, 72 h.
For assay [14], the system named is MV4-11. In words: Induction of apoptosis in human MV4-11 cells harboring MLL-AF4 fusion protein after 72 hrs by Annexin-V/propidium iodide staining based flow cytometry. Format: functional, cell-based.
For assay [15], the system named is MV4-11. In words: Induction of apoptosis in human MV4-11 cells harboring MLL-AF4 fusion protein assessed as viable cells at 2.5 uM after 72 hrs by Annexin-V/propidium iodide staining based flow cytometry (reference value: 73.8%). It is filed as functional. Particulars: MV4-11, 72 h, read-out: Activity.
The test system of assay [16] is MV4-11. In words: Induction of apoptosis in human MV4-11 cells harboring MLL-AF4 fusion protein assessed as early apoptotic cells at 2.5 uM after 72 hrs by Annexin-V/propidium iodide staining based flow cytometry (reference value: 4.45%). Format: functional.
The test system of assay [17] is MV4-11. In words: Induction of apoptosis in human MV4-11 cells harboring MLL-AF4 fusion protein assessed as late apoptotic cells at 2.5 uM after 72 hrs by Annexin-V/propidium iodide staining based flow cytometry (reference value: 21.6%). It is filed as functional.
Assay [18] deals with MV4-11. Briefly: Induction of apoptosis in human MV4-11 cells harboring MLL-AF4 fusion protein assessed as necrotic cells at 2.5 uM after 72 hrs by Annexin-V/propidium iodide staining based flow cytometry (reference value: 0.15%). Format: functional.
Assay [19] relates to MV4-11. Briefly: Induction of apoptosis in human MV4-11 cells harboring MLL-AF4 fusion protein assessed as viable cells at 5 uM after 72 hrs by Annexin-V/propidium iodide staining based flow cytometry (reference value: 73.8%). Format: functional. The settings on record: MV4-11, 72 h, read-out: Activity.
The subject of assay [20] is MV4-11. Briefly: Induction of apoptosis in human MV4-11 cells harboring MLL-AF4 fusion protein assessed as early apoptotic cells at 5 uM after 72 hrs by Annexin-V/propidium iodide staining based flow cytometry (reference value: 4.45%). It is filed as functional.
The subject of assay [21] is MV4-11. Briefly: Induction of apoptosis in human MV4-11 cells harboring MLL-AF4 fusion protein assessed as late apoptotic cells at 5 uM after 72 hrs by Annexin-V/propidium iodide staining based flow cytometry (reference value: 21.6%). Format: functional.
The subject of assay [22] is MV4-11. Briefly: Induction of apoptosis in human MV4-11 cells harboring MLL-AF4 fusion protein assessed as necrotic cells at 5 uM after 72 hrs by Annexin-V/propidium iodide staining based flow cytometry (reference value: 0.15%). Format: functional.
The subject of assay [23] is MV4-11. Briefly: Induction of apoptosis in human MV4-11 cells harboring MLL-AF4 fusion protein assessed as viable cells at 10 uM after 72 hrs by Annexin-V/propidium iodide staining based flow cytometry (reference value: 73.8%). Format: functional. The settings on record: MV4-11, 72 h, read-out: Activity.
Assay [24] has as its system MV4-11. Briefly: Induction of apoptosis in human MV4-11 cells harboring MLL-AF4 fusion protein assessed as early apoptotic cells at 10 uM after 72 hrs by Annexin-V/propidium iodide staining based flow cytometry (reference value: 4.45%). It is filed as functional.
The subject of assay [25] is MV4-11. In words: Induction of apoptosis in human MV4-11 cells harboring MLL-AF4 fusion protein assessed as late apoptotic cells at 10 uM after 72 hrs by Annexin-V/propidium iodide staining based flow cytometry (reference value: 21.6%). Format: functional.
Assay [26] concerns MV4-11. In words: Induction of apoptosis in human MV4-11 cells harboring MLL-AF4 fusion protein assessed as necrotic cells at 10 uM after 72 hrs by Annexin-V/propidium iodide staining based flow cytometry (reference value: 0.15%). It is filed as functional.

For `CCC(CC)(NC(=O)C(C)C)C(=O)N[C@@H](CCCNC(=N)N)C(=O)NC1(C(=O)NC(c2ccc(F)cc2)c2ccc(F)cc2)CCCC1`, the pIC50 in assay [1] was 4.42; in assay [2] it was 4.60.
In the case of `Cc1c(F)c(N)cc(C(=O)Nc2cc(-c3ccc(N)cc3)ccc2N2CCN(C)CC2)c1Cl`, the pKd in assay [3] was 6.69. The pIC50 in [4] is 5.78; in assay [13], 4.75. In [5], the inhibition entry is “Active”. For the same molecule, the inhibition result in [6] is “Dose-dependent effect”; in assay [7] it was “Dose-dependent effect”; in assay [8] it was “Dose-dependent effect”; in assay [9] it was 50%; in assay [10], 80%; in [11] it was 50%. The inhibition in assay [12] was 80%. Also, the Activity result with MV4-11 [14] was “Dose-dependent effect”; in the assay with MV4-11 [16], 5.5%; with MV4-11 [17], 23.55%; with MV4-11 [18] it was 0.05%; in the assay with MV4-11 [20], 7.95%; in the assay on MV4-11 [21] it was 33.55%. Moreover, the Activity with MV4-11 [22] stood at 0%; in the assay on MV4-11 [24] it was 13.8%; with MV4-11 [25] it was 49.75%; with MV4-11 [26], 0.15%. The viability at 2.5 µM with MV4-11 [15] came out at 70.9%. Also, in the assay on MV4-11 [19], the viability at 5 µM worked out at 58.5%. In addition, in the assay on MV4-11 [23], the viability at 10 µM worked out at 36.3%.
